In ChEMBL document CHEMBL5244270, “Selective Inhibitors of G2019S-LRRK2 Kinase Activity” (J Med Chem, 2020):

Tests used:
[1] = molecular target: T1, Leucine-rich repeat serine/threonine-protein kinase 2 (Homo sapiens, UniProt Q5S007); assay: Inhibition human wild type LRRK2 expressed in human HEK293 assessed as Rab10 substrate phosphorylation at Threonine 73 residue incubated for 2 hrs by immunoblotting analysis; assay type: cell-based
Method in brief: (§1)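 HEK293 cells stably expressing WT or G2019S LRRK2 (100 000/well, EMEM with 1% FBS) were dosed about 24 h after plating, for 2 h. They were lysed in 1% SDS Tris buffer with protease and phosphatase inhibitors, and lysates were heated at 65 °C for 10 min. pThr73-Rab10, total Rab10, pS935 and total LRRK2 were quantified by immunoblot. IC50 is the geometric mean of at least two independent experiments.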

[2] = molecular target: T2, Leucine-rich repeat serine/threonine-protein kinase 2 (Homo sapiens, UniProt Q5S007, G2019S); assay: Inhibition of N-terminal GST-fused human LRRK2 G2019S mutant using fluorescein-labeled LRRKtide as substrate preincubated for 15 mins followed by substrate addition and measured after 1 hr by TR-FRET assay
T2 sequence (Q5S007 whole entry G2019S, the tested form may be a part): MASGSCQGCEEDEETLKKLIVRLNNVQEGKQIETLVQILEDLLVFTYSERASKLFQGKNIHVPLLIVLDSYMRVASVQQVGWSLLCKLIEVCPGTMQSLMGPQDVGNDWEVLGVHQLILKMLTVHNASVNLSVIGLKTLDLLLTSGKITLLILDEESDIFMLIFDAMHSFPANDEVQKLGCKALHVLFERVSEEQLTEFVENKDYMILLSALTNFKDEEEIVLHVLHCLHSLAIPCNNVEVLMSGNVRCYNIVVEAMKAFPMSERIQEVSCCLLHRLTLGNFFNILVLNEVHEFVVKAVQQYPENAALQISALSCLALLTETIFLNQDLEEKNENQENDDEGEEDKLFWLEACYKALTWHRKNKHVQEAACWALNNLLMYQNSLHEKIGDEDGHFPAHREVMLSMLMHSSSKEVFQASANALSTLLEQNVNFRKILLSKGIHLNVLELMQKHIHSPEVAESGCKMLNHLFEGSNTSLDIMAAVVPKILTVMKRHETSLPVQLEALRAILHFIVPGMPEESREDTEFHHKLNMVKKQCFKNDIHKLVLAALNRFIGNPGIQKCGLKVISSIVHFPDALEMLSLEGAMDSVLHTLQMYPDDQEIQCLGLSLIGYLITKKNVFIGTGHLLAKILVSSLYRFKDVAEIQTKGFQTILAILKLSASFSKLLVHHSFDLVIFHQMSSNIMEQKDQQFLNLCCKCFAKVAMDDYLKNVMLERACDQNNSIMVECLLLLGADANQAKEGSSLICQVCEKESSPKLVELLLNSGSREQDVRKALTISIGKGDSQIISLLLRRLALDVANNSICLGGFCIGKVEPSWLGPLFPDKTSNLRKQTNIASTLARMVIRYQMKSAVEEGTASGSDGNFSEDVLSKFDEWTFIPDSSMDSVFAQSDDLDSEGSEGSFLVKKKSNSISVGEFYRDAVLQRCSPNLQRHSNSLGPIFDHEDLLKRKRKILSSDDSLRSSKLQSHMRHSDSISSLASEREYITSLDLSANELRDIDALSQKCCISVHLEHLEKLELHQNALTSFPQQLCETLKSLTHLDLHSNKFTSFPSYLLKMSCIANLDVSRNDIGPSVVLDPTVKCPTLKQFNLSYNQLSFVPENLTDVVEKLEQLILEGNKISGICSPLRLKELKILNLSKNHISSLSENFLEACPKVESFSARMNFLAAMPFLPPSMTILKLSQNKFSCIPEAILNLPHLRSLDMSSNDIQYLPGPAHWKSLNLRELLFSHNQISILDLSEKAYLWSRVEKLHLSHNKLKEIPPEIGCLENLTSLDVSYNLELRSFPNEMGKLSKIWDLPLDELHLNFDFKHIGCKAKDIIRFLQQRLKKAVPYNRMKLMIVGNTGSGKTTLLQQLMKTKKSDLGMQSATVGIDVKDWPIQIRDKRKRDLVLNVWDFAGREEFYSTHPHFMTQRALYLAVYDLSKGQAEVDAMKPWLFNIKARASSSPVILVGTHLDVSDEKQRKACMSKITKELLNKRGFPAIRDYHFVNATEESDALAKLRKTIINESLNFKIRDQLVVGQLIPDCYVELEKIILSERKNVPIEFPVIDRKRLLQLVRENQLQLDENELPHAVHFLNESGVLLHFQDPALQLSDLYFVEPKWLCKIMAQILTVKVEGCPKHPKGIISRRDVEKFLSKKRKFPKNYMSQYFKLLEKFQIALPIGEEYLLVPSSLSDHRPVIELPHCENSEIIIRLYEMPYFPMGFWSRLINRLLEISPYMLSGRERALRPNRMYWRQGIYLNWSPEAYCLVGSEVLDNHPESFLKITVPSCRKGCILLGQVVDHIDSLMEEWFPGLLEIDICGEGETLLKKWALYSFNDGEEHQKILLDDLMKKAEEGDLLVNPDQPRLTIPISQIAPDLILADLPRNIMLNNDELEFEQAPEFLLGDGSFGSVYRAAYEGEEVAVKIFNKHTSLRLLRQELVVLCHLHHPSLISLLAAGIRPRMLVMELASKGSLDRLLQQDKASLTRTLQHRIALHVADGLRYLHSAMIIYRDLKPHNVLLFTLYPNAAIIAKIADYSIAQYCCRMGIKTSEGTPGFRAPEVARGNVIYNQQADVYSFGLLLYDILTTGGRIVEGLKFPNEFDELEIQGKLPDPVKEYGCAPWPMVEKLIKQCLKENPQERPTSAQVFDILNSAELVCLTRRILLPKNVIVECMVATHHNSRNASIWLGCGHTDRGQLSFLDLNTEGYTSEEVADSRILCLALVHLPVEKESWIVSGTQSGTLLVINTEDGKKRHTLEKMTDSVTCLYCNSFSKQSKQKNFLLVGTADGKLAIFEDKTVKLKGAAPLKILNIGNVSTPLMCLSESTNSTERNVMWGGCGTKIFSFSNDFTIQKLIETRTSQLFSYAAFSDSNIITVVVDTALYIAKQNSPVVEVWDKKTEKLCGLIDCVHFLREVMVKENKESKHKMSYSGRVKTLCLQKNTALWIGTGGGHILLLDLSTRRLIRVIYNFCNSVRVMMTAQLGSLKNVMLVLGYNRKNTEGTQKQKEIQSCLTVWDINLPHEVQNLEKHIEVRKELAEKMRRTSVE
Method in brief: (§2)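 Purified truncated LRRK2, WT or G2019S, at 2 nM nominal was preincubated with inhibitor for 15 min. LRRKtide (0.4 μM) and ATP (25 μM) were then added for 1 h. The reaction was stopped with 10 mM EDTA plus 2 nM Tb-anti-pLRRKtide antibody, and TR-FRET was read. IC50 is the geometric mean of at least two independent experiments.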

[3] = molecular target: T2, Leucine-rich repeat serine/threonine-protein kinase 2; assay: Inhibition of human LRRK2 G2019S mutant expressed in HEK293 cells assessed as reduction in pSer935 phosphorylation incubated for 2 hrs by HTRF analysis; assay type: cell-based
Method in brief: (§3)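 Stably transfected HEK293 cells expressing human WT or G2019S LRRK2 were seeded at 5K/well in DMEM with 1% serum on poly-D-lysine plates. Inhibitor in DMSO was added for 2 h at 37 °C. pS935 was detected by an HTRF kit. IC50 is the geometric mean of at least two independent experiments.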

[4] = species on record: Homo sapiens; assay: Selectivity ratio of IC50 for inhibition of human wild type LRRK2 expressed in HEK293 cells to IC50 for inhibition of human LRRK2 G2019S mutant expressed in HEK293; assay type: cell-based; method in brief: as §1
[5] = molecular target: T1, Leucine-rich repeat serine/threonine-protein kinase 2; assay: Inhibition of human wild type LRRK2 expressed in HEK293 cells assessed as reduction in pSer935 phosphorylation incubated for 2 hrs by immunoblotting analysis; assay type: cell-based; method in brief: as §1
[6] = molecular target: T2, Leucine-rich repeat serine/threonine-protein kinase 2; assay: Inhibition human LRRK2 G2019S mutant expressed in human HEK293 assessed as Rab10 substrate phosphorylation at Threonine 73 residue incubated for 2 hrs by immunoblotting analysis; assay type: cell-based; method in brief: as §1
[7] = molecular target: T2, Leucine-rich repeat serine/threonine-protein kinase 2; assay: Inhibition of human LRRK2 G2019S mutant expressed in HEK293 cells assessed as reduction in pSer935 phosphorylation incubated for 2 hrs by immunoblotting analysis; assay type: cell-based; method in brief: as §1
[8] = molecular target: T1, Leucine-rich repeat serine/threonine-protein kinase 2; assay: Inhibition of human wild type LRRK2 expressed in HEK293 cells assessed as reduction in pS1292 phosphorylation incubated for 2 hrs by MSD analysis; assay type: cell-based
Method in brief: (§4)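 HEK293 cells stably expressing WT or G2019S LRRK2 (30−50K/well, DMEM with 1% serum) were treated for 2 h at 37 °C and lysed with phosphatase inhibitors. LRRK2 was captured on anti-LRRK2-coated MSD plates overnight at 4 °C. Detection used rabbit anti-pS1292 (1:400) and Sulfo-Tag anti-rabbit, with an electrochemiluminescence read-out. IC50 is the geometric mean of at least two independent experiments.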

[9] = molecular target: T2, Leucine-rich repeat serine/threonine-protein kinase 2; assay: Inhibition of human LRRK2 G2019S mutant expressed in HEK293 cells assessed as reduction in pS1292 phosphorylation incubated for 2 hrs by MSD analysis; assay type: cell-based; method in brief: as §4
[10] = species on record: Homo sapiens; assay: Selectivity ratio of IC50 for inhibition of human wild type LRRK2 expressed in HEK293 cells assessed as reduction in pSer935 phosphorylation to IC50 for inhibition of human LRRK2 G2019S mutant expressed in HEK293 cells assessed as reduction in pSer935 phosphorylation; assay type: cell-based; method in brief: as §3
[11] = species on record: Homo sapiens; assay: Selectivity ratio of IC50 for inhibition of N-terminal GST-fused human wild type LRRK2 to IC50 for inhibition of N-terminal GST-fused human […] mutant; method in brief: as §2
[12] = species on record: Homo sapiens; assay: Selectivity ratio of IC50 for inhibition of human wild type LRRK2 expressed in HEK293 cells assessed as reduction in pS1292 phosphorylation to IC50 for inhibition of human LRRK2 G2019S mutant expressed in HEK293 cells assessed as reduction in pS1292 phosphorylation; assay type: cell-based; method in brief: as §4
[13] = species on record: Homo sapiens; assay: Selectivity ratio of IC50 for inhibition human wild type LRRK2 expressed in human HEK293 assessed as Rab10 substrate phosphorylation at Threonine 73 residue to IC50 for inhibition of human LRRK2 G2019S mutant expressed in human HEK293 assessed as Rab10 substrate phosphorylation at Threonine 73 residue; method in brief: as §1
[14] = molecular target: T1, Leucine-rich repeat serine/threonine-protein kinase 2; assay: Inhibition of human wild type LRRK2 expressed in HEK293 cells assessed as reduction in pSer935 phosphorylation incubated for 2 hrs by HTRF analysis; assay type: cell-based; method in brief: as §3
[15] = molecular target: T1, Leucine-rich repeat serine/threonine-protein kinase 2; assay: Inhibition of N-terminal GST-fused human wild type LRRK2 using fluorescein-labeled LRRKtide as substrate preincubated for 15 mins followed by substrate addition and measured after 1 hr by TR-FRET assay; method in brief: as §2

T1 sequence (Q5S007 whole entry): as the sequence (Q5S007 whole entry G2019S, the tested form may be a part) above, with S2019G counted along it

| SMILES | IC50 [1] | IC50 [2] | IC50 [3] | Ratio IC50 [4] | IC50 [5] | IC50 [6] | IC50 [7] | IC50 [8] | IC50 [9] | Ratio IC50 [10] | Ratio IC50 [11] | Ratio IC50 [12] | Ratio IC50 [13] | IC50 [14] | IC50 [15] |
| --- | --- | --- | --- | --- | --- | --- | --- | --- | --- | --- | --- | --- | --- | --- | --- |
| CC1=C(C(=O)Nc2ccc3[nH]nc(-c4ccccc4)c3c2)C(C)(C)n2nnnc2N1C | 3920 nM | < 0.2 nM | 3.1 nM | 339 | 2090 nM | 11.4 nM | 2.5 nM | 117 nM | 1.7 nM | 837 | > 33 | 71 | 344 | 1060 nM | 6.6 nM |
| CC1=C(C(=O)Nc2ccc3[nH]nc(C)c3c2)[C@@H](C)n2nnnc2N1C | 9740 nM | 0.82 nM | 46.1 nM | 113 | 8740 nM | 137 nM | 106 nM | 380 nM | 19 nM | 82 | 24 | 20 | 71 | 5220 nM | 20 nM |
